Source: ChEMBL document CHEMBL3875209, “Synthesis and biological evaluation of cis-restricted triazole/tetrazole mimics of combretastatin-benzothiazole hybrids as tubulin polymerization inhibitors and apoptosis inducers” (Bioorg Med Chem, 2017)

Key:
[1] = Antiproliferative activity against human DU145 cells after 48 hrs by MTT assay; assay type: functional, cell-based; conditions: DU-145, 48 h
Method in brief: (§1)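 MTT assay. Cells seeded in DMEM with 10% FBS and left 24 h at 37 °C in CO2 before compound treatment for 48 h. MTT (5 mg/mL stock) added for 4 h, formazan dissolved in DMSO, absorbance read at 570 nm. IC50 taken as the mean of three independent experiments.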

[2] = Antiproliferative activity against human MCF7 cells after 48 hrs by MTT assay; assay type: functional, cell-based; conditions: MCF7, 48 h; method in brief: as §1
[3] = Antiproliferative activity against human HepG2 cells after 48 hrs by MTT assay; assay type: functional, cell-based; conditions: HepG2, 48 h; method in brief: as §1
[4] = Antiproliferative activity against human HeLa cells after 48 hrs by MTT assay; assay type: functional, cell-based; method in brief: as §1
[5] = Antiproliferative activity against human A549 cells after 48 hrs by MTT assay; assay type: functional, cell-based; conditions: A549, 48 h; method in brief: as §1
A549 [6] = assay: Induction of mitochondrial membrane potential loss in human A549 cells assessed as intact mitochondrial membrane at 100 nM after 48 hrs by JC-1 staining based flow cytometry (reference value: 95.9%); assay type: functional
A549 [7] = assay: Induction of mitochondrial membrane potential loss in human A549 cells at 100 nM after 48 hrs by JC-1 staining based flow cytometry (reference value: 3.8%); assay type: functional
A549 [8] = assay: Induction of ROS generation in human A549 cells at 100 nM after 48 hrs by DCFDA staining based flow cytometry (reference value: 4.4%); assay type: functional

Structure (SMILES)	IC50 [1] [µM]	IC50 [2] [µM]	IC50 [3] [µM]	IC50 [4] [µM]	IC50 [5] [µM]	Activity (A549 [6]) [%]	Activity (A549 [7]) [%]	Activity (A549 [8]) [%]
COc1cc(-c2nc3ccc(F)cc3s2)ccc1-n1cnnc1-c1cc(OC)c(OC)c(OC)c1	7.58	2.49	2.75	2.81	1.22			
COc1ccc2nc(-c3ccc(-n4nnnc4-c4cc(OC)c(OC)c(OC)c4)c(OC)c3)sc2c1	5.67	3.45	1.67	4.56	2.25			
COc1cc(-c2nnnn2-c2ccc(-c3nc4ccc(F)cc4s3)cc2)cc(OC)c1OC	4.57	8.57	7.95	2.23	2.07			
Cc1cc(-c2nc3cc(F)ccc3s2)ccc1N						81.8	16	10
COc1ccc2nc(-c3ccc(-n4nnnc4-c4cc(OC)c(OC)c(OC)c4)cc3)sc2c1	9.12	11.2	9.05	6.6	3.8			
COc1cc(-c2nnnn2-c2ccc(-c3nc4cc(OC)c(OC)c(OC)c4s3)cc2C)cc(OC)c1OC	14.8	17.5	23.4	9.81	7.41			
COc1ccc2nc(-c3ccc(-n4cc(-c5cc(OC)c(OC)c(OC)c5)nn4)c(C)c3)sc2c1	18.2	22	20.1	13.1	15.8			
COc1cc(OC)c2sc(-c3ccc(-n4nnnc4-c4cc(OC)c(OC)c(OC)c4)c(OC)c3)nc2c1	13.5	24.7	17	11.7	9.24			
COc1cc(-c2nnnn2-c2ccc(-c3nc4cc(OC)c(OC)c(OC)c4s3)cc2)cc(OC)c1OC	7.24	8.68	8.51	6.16	3.54			
COc1cc(-c2nc3ccc(F)cc3s2)ccc1-n1nnnc1-c1cc(OC)c(OC)c(OC)c1	4.77	1.52	1.24	4.36	1.38			
COc1cc(-c2cn(-c3ccc(-c4nc5cc(OC)c(OC)c(OC)c5s4)cc3)nn2)cc(OC)c1OC	14.8	9.12	15.5	11.5	8.54			
COc1cc(-c2cn(-c3ccc(-c4nc5cc(OC)c(OC)c(OC)c5s4)cc3C)nn2)cc(OC)c1OC	15.8	20.8	18.6	11.3	9.77			
COc1ccc2nc(-c3ccc(-n4nnnc4-c4cc(OC)c(OC)c(OC)c4)c(C)c3)sc2c1	15.9	12.6	10.5	11	4.78			
COc1ccc2nc(-c3ccc(-n4cnnc4-c4cc(OC)c(OC)c(OC)c4)c(OC)c3)sc2c1	11.6	14.7	9.05	8.76	9.06			
COc1cc(-c2nc3cc(OC)c(OC)c(OC)c3s2)ccc1-n1nnnc1-c1cc(OC)c(OC)c(OC)c1	10.8	16.6	16	5.79	3.8			
COc1cc(OC)c2sc(-c3ccc(-n4cc(-c5cc(OC)c(OC)c(OC)c5)nn4)c(C)c3)nc2c1	10.2	18.8	15.5	8.12	7.76			
COc1cc(OC)c2sc(-c3ccc(-n4nnnc4-c4cc(OC)c(OC)c(OC)c4)cc3)nc2c1	19.9	31.6	22.4	10.2	7.24			
COc1cc(OC)c2sc(-c3ccc(-n4cnnc4-c4cc(OC)c(OC)c(OC)c4)cc3)nc2c1	11.8	8.21	9.65	4.13	5.04			

Structure (SMILES)	IC50 [1] [µM]	IC50 [2] [µM]	IC50 [3] [µM]	IC50 [4] [µM]	IC50 [5] [µM]	Activity (A549 [6]) [%]	Activity (A549 [7]) [%]	Activity (A549 [8]) [%]
COc1cc(OC)c2sc(-c3ccc(-n4nnnc4-c4cc(OC)c(OC)c(OC)c4)c(C)c3)nc2c1	11.7	17.2	9.74	8.7	5.38			
COc1cc(OC)c2sc(-c3ccc(-n4cnnc4-c4cc(OC)c(OC)c(OC)c4)c(OC)c3)nc2c1	10.2	8.57	9.2	6.45	7.24			
COc1cc(-c2nnnn2-c2ccc(-c3nc4ccc(F)cc4s3)cc2C)cc(OC)c1OC	1.14	3.23	1.69	0.97	0.24			
COc1cc(OC)c2sc(-c3ccc(-n4cc(-c5cc(OC)c(OC)c(OC)c5)nn4)c(OC)c3)nc2c1	0.41	4.36	1.47	0.37	0.24			
COc1cc(-c2nncn2-c2ccc(-c3nc4cc(OC)c(OC)c(OC)c4s3)cc2)cc(OC)c1OC	0.46	3.15	1.27	0.21	0.091			
COc1cc(-c2nc3cc(OC)c(OC)c(OC)c3s2)ccc1-n1cc(-c2cc(OC)c(OC)c(OC)c2)nn1	15.9	27.8	29.9	17.8	11			
COc1cc(-c2cn(-c3ccc(-c4nc5ccc(F)cc5s4)cc3)nn2)cc(OC)c1OC	8.12	10.7	7.76	3.46	1.41			
COc1ccc2nc(-c3ccc(-n4cc(-c5cc(OC)c(OC)c(OC)c5)nn4)cc3)sc2c1	12.3	22.9	12.4	11.5	6.3			
COc1cc(-c2nc3ccc(F)cc3s2)ccc1-n1cc(-c2cc(OC)c(OC)c(OC)c2)nn1	14.2	16.1	13.9	10.1	6.02			
COc1cc(-c2cn(-c3ccc(-c4nc5ccc(F)cc5s4)cc3C)nn2)cc(OC)c1OC	7.33	10.8	8.05	6.76	3.38			
COc1cc(-c2nc3cc(OC)c(OC)c(OC)c3s2)ccc1-n1cnnc1-c1cc(OC)c(OC)c(OC)c1	11.5	10.5	7.41	5.51	3.46			
COc1ccc2nc(-c3ccc(-n4cc(-c5cc(OC)c(OC)c(OC)c5)nn4)c(OC)c3)sc2c1	18.6	15.5	16.4	11.1	10.7			
COc1cc(-c2nncn2-c2ccc(-c3nc4cc(OC)c(OC)c(OC)c4s3)cc2C)cc(OC)c1OC	0.7	2.99	1.25	0.21	0.23			
COc1cc(OC)c2sc(-c3ccc(-n4cc(-c5cc(OC)c(OC)c(OC)c5)nn4)cc3)nc2c1	9.33	19.9	17.4	9.05	7.61			
COc1cc(-c2nncn2-c2ccc(-c3nc4ccc(F)cc4s3)cc2)cc(OC)c1OC	8.21	12.5	10.4	7	6.58			
COc1ccc2nc(-c3ccc(-n4cnnc4-c4cc(OC)c(OC)c(OC)c4)cc3)sc2c1	11.2	9.5	11.6	10	7.24			
COc1cc(OC)c2sc(-c3ccc(-n4cnnc4-c4cc(OC)c(OC)c(OC)c4)c(C)c3)nc2c1	1.04	5.35	2.54	0.93	0.26			
